Paper PMC12328631 (Nature Communications, 2025)
pIC50: −log10 of the molar value. One block for each compound: values may come before it. Peptide text beside a SMILES is read from it. * marks the point of attachment. Cbz = O=C(OCc1ccccc1)*

Experiments:
Sec61 translocon = Sec61 translocon (Homo sapiens, UniProt P61619); experiment: RELITE assay, FLuc equipped with the SP of CD4; assay type: cell-based; details: for response of the RELITE assay (FLuc/RLuc ratio): Fig. S8b; for response of the RELITE assay (FLuc/RLuc ratio) / effect on FLuc activity (FLuc/RLuc ratio): HEK293, 6 hours; for effect on FLuc activity (FLuc/RLuc ratio): Tunicamycin 10 μg/ml, Thapsigargin 3 μM; for effect on FLuc/RLuc ratio: Fig. 1h, 6 hours of treatment, non-selective Sec61 inhibitors
[1] = system: Firefly luciferase (FLuc) reporter equipped with the SP of CD4; experiment: FLuc enzymatic activity in HEK293 transfected with the IRES-vector; assay type: cell-based, human
Outline: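 HEK293 cells were transiently transfected with a bicistronic IRES vector carrying the CD4 signal peptide-FLuc reporter. For fractionation, cells were treated 24 h post-transfection for 6 h, mechanically lysed and ultracentrifuged into P100 and S100 fractions, and FLuc was read on each. For the time course, cells were replated 8 h post-transfection, treated 16 h later, and FLuc was read up to 6 h. For the chase, 100 µg/ml cycloheximide was added for 2 h after 6 h treatment.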

GB138 cells = experiment: Cell viability assay; assay type: cell-based, human; details: GB138 (Fig. S5)
HA-FLuc = HA-FLuc protein levels by western blotting; assay type: cell-based, human; details: total cell extract, 6 h
Outline: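 HEK293 cells were transfected with the IRES vector and replated after 8 h, then treated 16 h later for up to 6 h. Total extracts were made in B-Buffer (50 mM HEPES, 150 mM NaCl, 1% Triton X-100, protease inhibitors) and equalised by Bradford. Cytosolic and membrane fractions came from syringe lysis and differential centrifugation. Western blots used anti-HA, with GAPDH and calnexin as fraction markers.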

PD-L1 = assay type: cell-based, human; details: read-out: IC50 (PD-L1-HA protein levels); GB138 stably expressing SPnPD-L1-HA, 0 to 20 μM, 24 hours (Fig. S4)
Outline: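 GB138 glioblastoma cells stably expressing SPnPD-L1-HA were kept at 37 °C in DMEM with 10% FBS, 2 mM L-Gln and 400 μg/ml G418. Cells were exposed to test compounds at 0 to 20 μM for 24 h. Extracts in Triton-containing B-Buffer were resolved by SDS-PAGE and PD-L1-HA levels quantified by western blot with ECL, using calnexin as loading control. IC50 was taken from the titration curve.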

response of the RELITE assay (FLuc/RLuc ratio) (Sec61 translocon): not responding
Compound: COc1ccc(C[C@H](N)C(=O)N[C@H]2[C@@H](O)[C@H](n3cnc4c(N(C)C)ncnc43)O[C@@H]2CO)cc1 [Puromycin]

Compound: CC(C)C[C@@H](C=O)NC(=O)[C@H](CC(C)C)NC(=O)[C@H](CC(C)C)NC(=O)OCc1ccccc1 [MG132] (Cbz-Leu-Leu-Leu-aldehyde)
FLuc enzymatic activity over time ([1]; Fig. 1e, up to 6 h): time-dependent increment of the FLuc enzymatic activity

response of the RELITE assay (FLuc/RLuc ratio) (Sec61 translocon): not responding
Compound: CCN(CCO)CCCC(C)Nc1ccnc2cc(Cl)ccc12 (stereo not shown) [Hydroxychloroquine]

Compound: Tunicamycin
effect on FLuc activity (FLuc/RLuc ratio) (Sec61 translocon; Fig. S1b): significant elevation of the FLuc activity | toxicity in cell viability assay (GB138 cells): highly toxic for the cells

Compound: C[C@@H]1C[C@@H]([C@H](O)CC2CC(=O)NC(=O)C2)C(=O)[C@@H](C)C1 [Cycloheximide]
response of the RELITE assay (FLuc/RLuc ratio) (Sec61 translocon): not responding

CADA effect on FLuc activity under co-treatment with cycloheximide (CHX) (Sec61 translocon; Fig. S1b, CADA 20 μM + CHX 100 μg/ml, 6 hours): abrogated the CADA effect | pIC50 (PD-L1): ~4.70
Compound: C=C1CN(S(=O)(=O)c2ccc(C)cc2)CCCN(Cc2ccccc2)CCCN(S(=O)(=O)c2ccc(C)cc2)C1 [CADA, Cyclotriazadisulfonamide]
FLuc activity after cell fractionation ([1]; Fig. 1d, S100 vs P100): increased FLuc activity only in the cytosolic S100 fraction | total HA-FLuc protein levels (western blotting) (HA-FLuc): significant reduction of the total HA-FLuc protein levels

Compound: C[C@H]1CCC/C=C/[C@@H]2C[C@H](O)C[C@H]2[C@H](O)/C=C/C(=O)O1 [Brefeldin A]
response of the RELITE assay (FLuc/RLuc ratio) (Sec61 translocon): not responding

Compound: C/C=C(/C)C(=O)O[C@H]1C(C)=C2[C@H]([C@@H]1OC(=O)CCCCCCC)[C@@](C)(OC(C)=O)C[C@H](OC(=O)CCC)[C@@]1(O)[C@H]2OC(=O)[C@@]1(C)O [Thapsigargin]
effect on FLuc activity (FLuc/RLuc ratio) (Sec61 translocon; Fig. S1b): failed to increase activity | response of the RELITE assay (FLuc/RLuc ratio) (Sec61 translocon): not responding

Compound: CC1(C)C(N(O)C(=O)Nc2ccc(Cl)cc2)N(c2ccc(Cl)cc2)C(=O)N1CC(=O)N/N=C/C=C/c1ccc([N+](=O)[O-])o1 (stereo not shown) [Eeyarestatin 1]
effect on FLuc/RLuc ratio (Sec61 translocon): significant reduction of the FLuc/RLuc ratio | total HA-FLuc protein levels (western blotting) (HA-FLuc): significant reduction of FLuc protein levels

Compound: CC(=C\C=C\C(C)=C\[C@H](O)[C@@H](O)C[C@H](C)O)/C=C(C)/C=C/C(=O)O[C@H]1CCCC(=O)O[C@@H]([C@@H](C)C/C(C)=C/[C@@H](C)[C@H](O)C[C@@H](C)O)C/C=C(\C)C[C@@H]1C [Mycolactone]
effect on FLuc/RLuc ratio (Sec61 translocon): significant elevation of the FLuc/RLuc ratio
